From ChEMBL document CHEMBL5247575 (J Med Chem, 2018)
pKi: −log10 of the molar value.

What was measured:
Bacteria [1] = assay: Inhibition of bacteria ADC-7 assessed as second order rate constant K2/K using nitrocefin as substrate
[2] = Inhibition of bacteria ADC-7 assessed as apparent inhibition constant using nitrocefin as substrate
Bacteria [3] = assay: Inhibition of bacteria OXA-48 assessed as second order rate constant K2/K using nitrocefin as substrate
Escherichia coli [4] = assay: Antibacterial activity against Escherichia coli DH10B by broth microdilution method; format: functional
Escherichia coli [5] = assay: Synergistic antibacterial activity against Escherichia coli DH10B transfected with pBC SK (-) OXA-48 assessed as cefepime MIC at 4 ug/ml by broth microdilution method; format: functional; details: dose 4 µg/ml
In short: (§1)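 Broth microdilution per CLSI guidelines, using custom frozen panels. […] Each partner drug was also tested alone. MICs were run in triplicate and the modal value is reported.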

Klebsiella pneumoniae [6] = assay: Synergistic antibacterial activity against Klebsiella pneumoniae 776/1742 producing KPC-2 assessed as cefepime MIC at 4 ug/ml by broth microdilution method; format: functional; details: dose 4 µg/ml
Klebsiella pneumoniae [7] = assay: Synergistic antibacterial activity against Klebsiella pneumoniae 1108/1989 producing KPC-3 assessed as cefepime MIC at 4 ug/ml by broth microdilution method; format: functional; details: dose 4 µg/ml; in short: as §1
Klebsiella pneumoniae [8] = assay: Synergistic antibacterial activity against Klebsiella pneumoniae 440/1360 producing KPC-2 assessed as cefepime MIC at 4 ug/ml by broth microdilution method; format: functional; details: dose 4 µg/ml; in short: as §1
Acinetobacter baumannii [9] = assay: Synergistic antibacterial activity against Acinetobacter baumannii PR323 producing OXA-24/40 assessed as cefepime MIC at 4 ug/ml by broth microdilution method; format: functional; details: dose 4 µg/ml
Acinetobacter baumannii [10] = assay: Synergistic antibacterial activity against Acinetobacter baumannii PR363 producing OXA-23 assessed as cefepime MIC at 4 ug/ml by broth microdilution method; format: functional; details: dose 4 µg/ml
Acinetobacter baumannii [11] = assay: Synergistic antibacterial activity against Acinetobacter baumannii PR408 producing OXA-24/40 assessed as cefepime MIC at 4 ug/ml by broth microdilution method; format: functional; details: dose 4 µg/ml
Acinetobacter baumannii [12] = assay: Synergistic antibacterial activity against Acinetobacter baumannii PR474 producing OXA-23/24/40 assessed as cefepime MIC at 4 ug/ml by broth microdilution method; format: functional; details: dose 4 µg/ml
Escherichia coli [13] = assay: Synergistic antibacterial activity against Escherichia coli DH10B transfected with pBC SK (-) KPC-3 assessed as meropenem MIC at 4 ug/ml by broth microdilution method; format: functional; details: dose 4 µg/ml
Escherichia coli [14] = assay: Synergistic antibacterial activity against Escherichia coli DH10B transfected with pBC SK (-) PDC-3 assessed as meropenem MIC at 4 ug/ml by broth microdilution method; format: functional; details: dose 4 µg/ml; in short: as §1
Escherichia coli [15] = assay: Synergistic antibacterial activity against Escherichia coli DH10B transfected with pBC SK (-) OXA-48 assessed as meropenem MIC at 4 ug/ml by broth microdilution method; format: functional; details: dose 4 µg/ml; in short: as §1
Klebsiella pneumoniae [16] = assay: Synergistic antibacterial activity against Klebsiella pneumoniae 1315/2198 producing KPC-3 assessed as meropenem MIC at 4 ug/ml by broth microdilution method; format: functional; details: dose 4 µg/ml; in short: as §1
Klebsiella pneumoniae [17] = assay: Synergistic antibacterial activity against Klebsiella pneumoniae 1398/2291 producing KPC-3 assessed as meropenem MIC at 4 ug/ml by broth microdilution method; format: functional; details: dose 4 µg/ml; in short: as §1
Klebsiella pneumoniae [18] = assay: Synergistic antibacterial activity against Klebsiella pneumoniae NY BS producing OXA-232 assessed as meropenem MIC at 4 ug/ml by broth microdilution method; format: functional; details: dose 4 µg/ml
Acinetobacter baumannii [19] = assay: Synergistic antibacterial activity against Acinetobacter baumannii PR381 producing OXA-24/40 assessed as meropenem MIC at 4 ug/ml by broth microdilution method; format: functional; details: dose 4 µg/ml
Acinetobacter baumannii [20] = assay: Synergistic antibacterial activity against Acinetobacter baumannii PR408 producing OXA-24/40 assessed as meropenem MIC at 4 ug/ml by broth microdilution method; format: functional; details: dose 4 µg/ml
Acinetobacter baumannii [21] = assay: Synergistic antibacterial activity against Acinetobacter baumannii PR440 producing OXA-23/24/40 assessed as meropenem MIC at 4 ug/ml by broth microdilution method; format: functional; details: dose 4 µg/ml
Bacteria [22] = test system: Bacteria
Escherichia coli [23] = assay: Antibacterial activity against Escherichia coli DH10B transfected with pBC SK (-) KPC-2 by broth microdilution method; format: functional
Pseudomonas aeruginosa [24] = assay: Antibacterial activity against Pseudomonas aeruginosa 776 by broth microdilution method; format: functional
Escherichia coli [25] = assay: Synergistic antibacterial activity against Escherichia coli DH10B transfected with pBC SK (-) KPC-2 assessed as cefepime MIC at 8 ug/ml by broth microdilution method; format: functional; details: dose 8 µg/ml
Escherichia coli [26] = assay: Synergistic antibacterial activity against Escherichia coli DH10B transfected with pBC SK (-) PDC-3 assessed as cefepime MIC at 8 ug/ml by broth microdilution method; format: functional; details: dose 8 µg/ml; in short: as §1
Escherichia coli [27] = assay: Synergistic antibacterial activity against Escherichia coli DH10B transfected with pBC SK (-) OXA-48 assessed as cefepime MIC at 8 ug/ml by broth microdilution method; format: functional; details: dose 8 µg/ml; in short: as §1
Acinetobacter baumannii [28] = assay: Synergistic antibacterial activity against ADC deleted Acinetobacter baumannii assessed as cefepime MIC at 8 ug/ml by broth microdilution method; format: functional; details: dose 8 µg/ml
Klebsiella pneumoniae [29] = assay: Synergistic antibacterial activity against Klebsiella pneumoniae 901/1860 producing KPC-3 assessed as cefepime MIC at 8 ug/ml by broth microdilution method; format: functional; details: dose 8 µg/ml
Klebsiella pneumoniae [30] = assay: Synergistic antibacterial activity against Klebsiella pneumoniae 935/1884 producing KPC-3 assessed as cefepime MIC at 8 ug/ml by broth microdilution method; format: functional; details: dose 8 µg/ml
Klebsiella pneumoniae [31] = assay: Synergistic antibacterial activity against Klebsiella pneumoniae 1315/2198 producing KPC-3 assessed as cefepime MIC at 8 ug/ml by broth microdilution method; format: functional; details: dose 8 µg/ml; in short: as §1
Klebsiella pneumoniae [32] = assay: Synergistic antibacterial activity against Klebsiella pneumoniae 1398/2291 producing KPC-3 assessed as cefepime MIC at 8 ug/ml by broth microdilution method; format: functional; details: dose 8 µg/ml; in short: as §1
Klebsiella pneumoniae [33] = assay: Synergistic antibacterial activity against Klebsiella pneumoniae 11978 producing OXA-48 assessed as cefepime MIC at 8 ug/ml by broth microdilution method; format: functional; details: dose 8 µg/ml; in short: as §1
Klebsiella pneumoniae [34] = assay: Synergistic antibacterial activity against Klebsiella pneumoniae jefferson 1773 producing OXA-181 assessed as cefepime MIC at 8 ug/ml by broth microdilution method; format: functional; details: dose 8 µg/ml
Escherichia coli [35] = assay: Synergistic antibacterial activity against Escherichia coli DH10B transfected with pBR322-catI-KPC-2 assessed as meropenem MIC at 8 ug/ml by broth microdilution method; format: functional; details: dose 8 µg/ml; in short: as §1
Escherichia coli [36] = assay: Synergistic antibacterial activity against Escherichia coli DH10B transfected with pBC SK (-) KPC-3 assessed as meropenem MIC at 8 ug/ml by broth microdilution method; format: functional; details: dose 8 µg/ml
Pseudomonas aeruginosa [37] = assay: Synergistic antibacterial activity against Pseudomonas aeruginosa CL232 assessed as meropenem MIC at 8 ug/ml by broth microdilution method; format: functional; details: dose 8 µg/ml
Pseudomonas aeruginosa [38] = assay: Synergistic antibacterial activity against Pseudomonas aeruginosa 839 assessed as meropenem MIC at 8 ug/ml by broth microdilution method; format: functional; details: dose 8 µg/ml
Acinetobacter baumannii [39] = assay: Synergistic antibacterial activity against Acinetobacter baumannii PR363 producing OXA-23 assessed as meropenem MIC at 8 ug/ml by broth microdilution method; format: functional; details: dose 8 µg/ml
Acinetobacter baumannii [40] = assay: Synergistic antibacterial activity against Acinetobacter baumannii PR420 producing OXA-23/24/40 assessed as meropenem MIC at 8 ug/ml by broth microdilution method; format: functional; details: dose 8 µg/ml
Acinetobacter baumannii [41] = assay: Synergistic antibacterial activity against Acinetobacter baumannii PR474 producing OXA-23/24/40 assessed as meropenem MIC at 8 ug/ml by broth microdilution method; format: functional; details: dose 8 µg/ml

SMILES | K (Bacteria [1]) | K (Bacteria [3]) | MIC (Escherichia coli [4]) [µg/mL] | MIC (Escherichia coli [5]) [µg/mL] | MIC (Klebsiella pneumoniae [6]) [µg/mL] | MIC (Klebsiella pneumoniae [7]) [µg/mL] | MIC (Klebsiella pneumoniae [8]) [µg/mL] | MIC (Acinetobacter baumannii [9]) [µg/mL] | MIC (Acinetobacter baumannii [10]) [µg/mL] | MIC (Acinetobacter baumannii [11]) [µg/mL] | MIC (Acinetobacter baumannii [12]) [µg/mL] | MIC (Escherichia coli [13]) [µg/mL] | MIC (Escherichia coli [14]) [µg/mL] | MIC (Escherichia coli [15]) [µg/mL] | MIC (Klebsiella pneumoniae [16]) [µg/mL] | MIC (Klebsiella pneumoniae [17]) [µg/mL] | MIC (Klebsiella pneumoniae [18]) [µg/mL] | MIC (Acinetobacter baumannii [19]) [µg/mL] | MIC (Acinetobacter baumannii [20]) [µg/mL] | MIC (Acinetobacter baumannii [21]) [µg/mL] | also measured
NC(=O)[C@@H]1CC[C@@H]2CN1C(=O)N2OS(=O)(=O)[O-].[Na+] [AVIBACTAM SODIUM] | 3.9 10^3/M/s | 1.4 10^3/M/s | 4 | ≤ 0.12 | 0.5 | ≤ 0.12 | ≤ 0.12 | > 16 | > 16 | > 16 | > 16 | ≤ 0.12 | ≤ 0.12 | ≤ 0.12 | ≤ 0.12 | ≤ 0.12 | 0.5 | > 16 | > 16 | > 16 | pKi [2]: 4.72; T1/2 (Bacteria [22]): 23.9 h
O.O=C(NC1CCNCC1)[C@@H]1CC[C@@H]2CN1C(=O)N2OS(=O)(=O)O [RELEBACTAM] | 7.8 10^3/M/s | – | > 16 | ≤ 0.12 | 1 | 0.5 | 1 | > 16 | 16 | 16 | > 16 | ≤ 0.12 | ≤ 0.12 | 0.25 | ≤ 0.12 | ≤ 0.12 | > 16 | > 16 | > 16 | > 16 | MIC (Escherichia coli [23]): > 16 µg/mL; MIC (Pseudomonas aeruginosa [24]): > 16 µg/mL
N#C[C@@H]1CC[C@@H]2CN1C(=O)N2OS(=O)(=O)[O-].[Na+] | 1.9 10^4/M/s | 6.4 10^5/M/s | > 16 | ≤ 0.12 | 1 | 0.25 | 0.5 | > 16 | 8 | 8 | 8 | ≤ 0.12 | ≤ 0.12 | ≤ 0.12 | ≤ 0.12 | ≤ 0.12 | 0.25 | > 16 | > 16 | 4 | MIC (Escherichia coli [23]): > 16 µg/mL; MIC (Escherichia coli [25]): ≤ 0.12 µg/mL; MIC (Escherichia coli [26]): ≤ 0.12 µg/mL; MIC (Escherichia coli [27]): ≤ 0.12 µg/mL; MIC (Acinetobacter baumannii [28]): 0.5 µg/mL; MIC (Klebsiella pneumoniae [29]): ≤ 0.12 µg/mL; MIC (Klebsiella pneumoniae [30]): ≤ 0.12 µg/mL; MIC (Klebsiella pneumoniae [31]): 0.25 µg/mL; MIC (Klebsiella pneumoniae [32]): 0.25 µg/mL; MIC (Klebsiella pneumoniae [33]): 0.5 µg/mL; MIC (Klebsiella pneumoniae [34]): 1 µg/mL; MIC (Escherichia coli [35]): ≤ 0.12 µg/mL; MIC (Escherichia coli [36]): ≤ 0.12 µg/mL; MIC (Pseudomonas aeruginosa [37]): > 16 µg/mL; MIC (Pseudomonas aeruginosa [38]): 1 µg/mL; MIC (Acinetobacter baumannii [39]): 2 µg/mL; MIC (Acinetobacter baumannii [40]): 8 µg/mL; MIC (Acinetobacter baumannii [41]): 16 µg/mL; T1/2 (Bacteria [22]): 0.383 h
